Laboratory results: the RNAGym collection of RNA variant scans (doi:10.1126/science.aae0568)
Fewer inactive variants are shown than the library holds.

B1: tRNA (parent)
chain: GUUCCGUUGGCGUAAUGGUAACGCGUCUCCCUCCUAAGGAGAAGACUGCGGGUUCGAGUCCCGUACGGAACG

Variants of: B1
Assay: yeast fitness relative to wild type (ratio to wild type); higher = fitter; tRNA-Arg(CCU), competitive growth, 37 C, YPD
Procedure, shortened: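 Variants of the tRNA-Arg(CCU) gene, chemically synthesised with a 3% per-site mutation rate at 69 sites, were placed at the native genomic locus in Saccharomyces cerevisiae. The pooled strains were competed in YPD at 37°C for 24 hours in six parallel replicates. Gene amplicons from the start population and from each end population were read by 100-nucleotide paired-end sequencing. Darwinian fitness relative to wild type came from changes in genotype frequencies; genotypes needed ≥ 100 starting reads, and estimates < 0.5 were set to 0.5.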
In the case of C11G A36C G56A, the yeast fitness is reported as 0.533.
For C11G C49G C60A A70U, the yeast fitness was no more than 0.5.
For C11G A15U G38A C46G G56C, the yeast fitness was no more than 0.5.
For C11G C29G C55A U64C, the yeast fitness was no more than 0.5.
For C11G A21G C31G A65U, the yeast fitness was 0.561.
For C11A U64A, the yeast fitness was 0.635.
C11G A15G C22A U26A A40U U54C C62A gave a yeast fitness of no more than 0.5.
Work on C11G U16A C24U yielded a yeast fitness of no more than 0.5.
C11G C30G A65C gave a yeast fitness of no more than 0.5.
C11G A20G C49G gave a yeast fitness of no more than 0.5.
C11G A20G U32A showed a yeast fitness of no more than 0.5.
Variant C11G G38C C49A has a yeast fitness of 0.583.
C11A U16C G18C C61A G67A showed a yeast fitness of no more than 0.5.
C11G G18C C49A A70C gave a yeast fitness of no more than 0.5.
With C11G C30U A37C C55G A65G the yeast fitness was no more than 0.5.
For C11G C55G A57C C66U, the yeast fitness was no more than 0.5.
With C11A U59C A69U the yeast fitness was 0.573.
For C11G A42G U54C A57C, the yeast fitness was no more than 0.5.
C11G A43U A45G U47C showed a yeast fitness of no more than 0.5.
C11G G50A gave a yeast fitness of 0.716.
Work on C11G G50C yielded a yeast fitness of 0.597.
In the case of C11A U59C C66U A70C, the yeast fitness is reported as no more than 0.5.
In the case of C11G A15U C24G A40G C62U A70C, the yeast fitness is reported as 0.614.
With C11G A15U C22U U32C A42G the yeast fitness was no more than 0.5.
With C11G A15C C30U U53A C61G the yeast fitness was no more than 0.5.
Work on C11G A14G G23A C46A G68U yielded a yeast fitness of no more than 0.5.
With C11G C33G A69U the yeast fitness was no more than 0.5.
C11G G17C U35C C49U C66U gave a yeast fitness of no more than 0.5.
Variant C11G A42U C49U C62U has a yeast fitness of no more than 0.5.
For C11G C27A C31A, the yeast fitness was no more than 0.5.
Work on C11G C34G A36G G48C yielded a yeast fitness of no more than 0.5.
C11G C24U A42C A65C showed a yeast fitness of no more than 0.5.
Variant C11G A21G G51C has a yeast fitness of 0.872.
Work on C11G A37G G50A yielded a yeast fitness of no more than 0.5.
In the case of C11G A15U A36U, the yeast fitness is reported as no more than 0.5.
For C11G C27U C60A, the yeast fitness was 0.535.
Variant C11G G51A C60U has a yeast fitness of 0.79.
C11A U59A showed a yeast fitness of 0.629.
Work on C11G C27A A57C C62U yielded a yeast fitness of no more than 0.5.
For C11G G52C U54C A57U, the yeast fitness was no more than 0.5.
With C11G G12C C60G the yeast fitness was no more than 0.5.
Work on C11G G39C U47C C60A C61G yielded a yeast fitness of no more than 0.5.
For C11G A21U, the yeast fitness was 0.536.
C11G G48C showed a yeast fitness of 0.687.
With C11A U19A C29A U32A G44U G58A the yeast fitness was no more than 0.5.
Variant C11G G23C has a yeast fitness of 1.07.
With C11G C30A U35A the yeast fitness was no more than 0.5.
C11G C24G C62U gave a yeast fitness of 0.528.
For C11G A21U U47A G63C, the yeast fitness was no more than 0.5.
In the case of C11G G39C U47C C60A C61G A69U, the yeast fitness is reported as 0.528.
With C11G C29A C31G C46A C60G the yeast fitness was 0.614.
Work on C11G A15G U26G G44A yielded a yeast fitness of no more than 0.5.
For C11G C33U G68C, the yeast fitness was no more than 0.5.
Variant C11G A21U C24U C66U has a yeast fitness of 0.631.
C11A U26A U54A gave a yeast fitness of no more than 0.5.
In the case of C11A U13G G51A, the yeast fitness is reported as no more than 0.5.
For C11G G25A A36U, the yeast fitness was 0.615.
For C11G G23C G25A, the yeast fitness was 0.977.
For C11G C31G A42U A65C, the yeast fitness was 0.602.
C11G A15C A70C showed a yeast fitness of no more than 0.5.
Variant C11G A65C C66G has a yeast fitness of no more than 0.5.
In the case of C11A U32A A70U, the yeast fitness is reported as no more than 0.5.
Variant C11G C34U G41A has a yeast fitness of 0.544.
Work on C11G A15C G18A C30G U47G G67A yielded a yeast fitness of 0.656.
C11G C22A C31A C61A showed a yeast fitness of no more than 0.5.
In the case of C11G A36C A45G A57C C61G, the yeast fitness is reported as no more than 0.5.
Work on C11G C49U G50A C61U yielded a yeast fitness of no more than 0.5.
Variant C11G G25A A36U C60U has a yeast fitness of no more than 0.5.
C11A U13G C24G C34G G52A showed a yeast fitness of no more than 0.5.
C11G A14U G48C gave a yeast fitness of 0.58.
C11G G23A C34G showed a yeast fitness of no more than 0.5.
Work on C11G C33G yielded a yeast fitness of no more than 0.5.
Work on C11G A15U C24G A40G G51A C60U G67A yielded a yeast fitness of no more than 0.5.
Variant C11G G12A C61G G68A has a yeast fitness of 0.556.
For C11G A42U A43C C55A C66A, the yeast fitness was no more than 0.5.
For C11G C27U C33G G52A, the yeast fitness was no more than 0.5.
Work on C11G A15C A45C yielded a yeast fitness of no more than 0.5.
In the case of C11G A37C A42U, the yeast fitness is reported as no more than 0.5.
C11G A14G A37G G44A showed a yeast fitness of no more than 0.5.
C11G G39C C61U gave a yeast fitness of no more than 0.5.
For C11G C49U G68U, the yeast fitness was no more than 0.5.
Work on C11A U32A yielded a yeast fitness of no more than 0.5.
For C11A U16C C31U A69U, the yeast fitness was no more than 0.5.
